# Assay results from ChEMBL document CHEMBL1129957, “Synthesis, antiproliferative and antiviral activity of imidazo[4,5-d]isothiazole nucleosides as 5:5 fused analogs of nebularine and 6-methylpurine ribonucleoside” (J Med Chem, 1997).
# Experiments:
# [1] = test system: L1210; assay: Antiproliferative activity against murine L1210 cells; type: functional, cell-based; conditions: Mus musculus
# Summary of the method: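 Murine L1210 leukemia cells in Fischer's medium with 10% heat-inactivated horse serum; cells counted at 0, 24, 48, 72, 96 h with compound; growth rate from slope of semilog cell number vs time, as percent of control (doubling time 12 h). IC50 = concentration halving growth rate; average of two or three experiments.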
# [2] = test system: Human betaherpesvirus 5; assay: Antiviral activity against human cytomegalovirus (HCMV) in plaque reduction assay; type: functional, organism-based
# Summary of the method: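 HFF cells infected with roughly 100 pfu HCMV Towne per cm2; after adsorption, drug in growth medium at four to eight concentrations in duplicate wells; 7 days at 37 °C, crystal violet staining, microscopic plaque counts as percent reduction versus no-drug control. IC50 by regression on log concentration; average of duplicate experiments.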
# [3] = test system: Human alphaherpesvirus 1; assay: Antiviral activity against herpes simplex virus type 1 (HSV-1) by ELISA test; type: functional, organism-based
# Summary of the method: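 BSC-1 cells (10 000/well) in MEM(E) plus 10% calf serum, incubated overnight at 37 °C, then drug in quadruplicate plus HSV-1 KOS at 100 pfu/well; 3 days at 37 °C; HRP-conjugated rabbit anti-HSV-1 antibody, TMB substrate, absorbance at 450 and 570 nm. Percent reduction versus virus-only control; IC50 by regression on log concentration.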
# [4] = test system: HFF; assay: Inhibition against human foreskin fibroblast (HFF) in a visual assay at time of plaque enumeration; type: functional, cell-based
# Summary of the method: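 Stationary uninfected HFF cells, grown in MEM with 10% fetal bovine serum, inspected microscopically for cytotoxicity, scored visually when plaques were counted in the HCMV plaque assay.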
# [5] = test system: KB; assay: Antiproliferative activity against KB cell; type: functional, cell-based; conditions: Homo sapiens
# Summary of the method: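 KB cells seeded at 3000-5000/well, compound added after overnight culture at 37 °C in quadruplicate at six to eight concentrations; 48 h incubation (about two population doublings) in CO2 incubator; ethanol fixation, 0.1% crystal violet stain, eluted dye read at 570 nm. IC50 from linear regression of percent inhibition against log concentration.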
IC50 [1],IC50 [2],IC50 [3],IC50 [5],SMILES,IC50 [4]
8.6 µM,32 µM,20 µM,15 µM,CSc1nc2sncc2n1[C@@H]1O[C@H](CO)[C@@H](O)[C@H]1O,21 µM
> 100 µM,> 100 µM,> 100 µM,> 100 µM,CSc1nc2c(C)nsc2n1[C@@H]1O[C@H](CO)[C@@H](O)[C@H]1O,> 100 µM
> 100 µM,> 100 µM,> 100 µM,> 100 µM,CSc1nc2cnsc2n1[C@@H]1O[C@H](CO)[C@@H](O)[C@H]1O,> 100 µM
11 µM,32 µM,25 µM,15 µM,CSc1nc2sncc2n1[C@@H]1O[C@H](CO)[C@@H](O)[C@@H]1O,21 µM
> 100 µM,> 100 µM,> 100 µM,> 100 µM,CSc1nc2c(C)nsc2n1[C@@H]1O[C@H](CO)[C@@H](O)[C@@H]1O,> 100 µM
> 100 µM,> 100 µM,100 µM,> 100 µM,CSc1nc2cnsc2n1[C@@H]1O[C@H](CO)[C@@H](O)[C@@H]1O,> 100 µM
10 µM,> 100 µM,> 100 µM,90 µM,Cc1nsc2c1ncn2[C@@H]1O[C@H](CO)[C@@H](O)[C@H]1O,150 µM
20 µM,22 µM,10 µM,6 µM,CSc1nc2sncc2n1[C@H]1C[C@H](O)[C@@H](CO)O1,15 µM
1.5 µM,3.2 µM,> 100 µM,3 µM,OC[C@H]1OC(n2c(SCc3ccccc3)nc3sncc32)[C@@H](O)[C@@H]1O (stereo not given in full),2.1 µM
100 µM,32 µM,70 µM,> 100 µM,Cc1nsc2ncn(C3O[C@H](CO)[C@@H](O)[C@H]3O)c12 (stereo not given in full),32 µM

# Second part, the compound before the results:
SMILES,IC50 [1],IC50 [2],IC50 [3],IC50 [5],IC50 [4]
c1ccc(CSc2nc3cnsc3[nH]2)cc1,0.3 µM,21 µM,15 µM,0.2 µM,14 µM
Cc1nsc2c1nc(SCc1ccccc1)n2[C@@H]1O[C@H](CO)[C@@H](O)[C@H]1O,> 100 µM,> 100 µM,> 100 µM,> 100 µM,> 100 µM
Cc1nsc2c1ncn2[C@@H]1O[C@H](CO)[C@@H](O)[C@@H]1O,> 100 µM,> 100 µM,> 100 µM,> 100 µM,> 100 µM
Cc1nsc2c1nc(SCc1ccccc1)n2[C@@H]1O[C@H](CO)[C@@H](O)[C@@H]1O,> 100 µM,> 100 µM,> 100 µM,> 100 µM,> 100 µM
OC[C@H]1O[C@@H](n2c(SCc3ccccc3)nc3sncc32)C[C@@H]1O,2.2 µM,3.2 µM,15 µM,3 µM,2.1 µM
CSc1nc2snc(C)c2n1[C@H]1C[C@H](O)[C@@H](CO)O1,33 µM,32 µM,60 µM,30 µM,32 µM
CSc1nc2c(C)nsc2n1[C@H]1C[C@H](O)[C@@H](CO)O1,> 100 µM,> 100 µM,> 100 µM,> 100 µM,> 100 µM
CSc1nc2cnsc2n1[C@H]1C[C@H](O)[C@@H](CO)O1,> 100 µM,> 100 µM,> 100 µM,> 100 µM,> 100 µM
Cc1nsc2ncn([C@H]3C[C@H](O)[C@@H](CO)O3)c12,78 µM,> 100 µM,> 100 µM,> 100 µM,> 100 µM
OC[C@H]1O[C@@H](n2c(SCc3ccccc3)nc3cnsc32)C[C@@H]1O,8 µM,> 100 µM,> 100 µM,> 100 µM,> 100 µM
Cc1nsc2c1nc(SCc1ccccc1)n2[C@H]1C[C@H](O)[C@@H](CO)O1,> 100 µM,> 100 µM,> 100 µM,> 100 µM,> 100 µM
Cc1nsc2c1ncn2[C@H]1C[C@H](O)[C@@H](CO)O1,> 100 µM,> 100 µM,> 100 µM,> 100 µM,> 100 µM
Cc1nsc2[nH]c(SCc3ccccc3)nc12,7 µM,21 µM,45 µM,9 µM,10 µM
Cc1nsc2[nH]cnc12,17 µM,32 µM,45 µM,20 µM,32 µM
CSc1nc2cnsc2[nH]1,7 µM,32 µM,45 µM,15 µM,32 µM
CSc1nc2c(C)nsc2[nH]1,13 µM,18 µM,60 µM,60 µM,26 µM
OC[C@H]1OC(n2c(SCc3ccccc3)nc3cnsc32)[C@@H](O)[C@@H]1O (stereo not given in full),> 100 µM,> 100 µM,> 100 µM,> 100 µM,> 100 µM
